Reference: ChEMBL document CHEMBL1143148, “Influence of heterocyclic and oxime-containing farnesol analogs on quorum sensing and pathogenicity in Candida albicans” (Bioorg Med Chem, 2008)
The source made the active and inactive calls. The rule behind the calls is not given here.

How the values were obtained:
[1] = tested on: Candida albicans; test: Effect on rate of cell growth in Candida albicans at > 100 uM; type: functional, organism-based
[2] = tested on: Mus musculus; test: Toxicity against ip dosed mouse after 14 days; type: organism-based; details: in vivo, 336 h
[3] = tested on: Candida albicans; test: Effect on quorum sensing in Candida albicans assessed as inhibition of germ tube formation; type: functional, organism-based
Method in brief: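 Undifferentiated C. albicans cells inoculated to a final 1–2 × 10⁷ cells/ml in 2.5 mM N-acetyl glucosamine buffered to pH 7. Incubated 4 h at 37 °C with shaking at 200 rpm. Percentage of cells forming germ tubes then scored and inhibition relative to untreated cells taken. Triplicate readings.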

[4] = tested on: Candida albicans; test: Protection against Candida albicans A72 infected mouse model of disseminated candidiasis assessed as mortality at 20 mM, ip; type: functional, organism-based
Method in brief: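 Mice inoculated by tail vein with C. albicans A72 at 5 × 10⁶ or 2 × 10⁶ cells, 15 per group. Each got 1 ml IP of a 20 mM analog solution in 0.5% Tween 80 in saline, or a vehicle control injection. Mortality followed over time.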

[5] = tested on: Candida albicans; test: Enhancement of pathogen virulence in Candida albicans A72 infected mouse model of disseminated candidiasis assessed as mortality at 20 mM, ip after 60 hrs of infection relative to control; type: functional, organism-based
Method in brief: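 Mice inoculated by tail vein with C. albicans A72 at 5 · 10⁶ or 2 · 10⁶ cells, 45 mice per inoculum, split into 3 groups of 15. Each group received IP 1 ml of either 0.5% Tween 80 in saline (control) or a 20 mM analog solution in 0.5% Tween 80 in sterile nonpyrogenic saline. Mortality was followed over time.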

| IC50 [3] [µM] | SMILES | Activity [1] | Activity [2] | Activity [4] | Activity [5] |
| --- | --- | --- | --- | --- | --- |
| 3 | CCCCCCCCCc1nnn[nH]1 | inactive | Non-toxic | – | – |
| 1 | CC(C)=CCC/C(C)=C/CCc1c[nH]nn1 | – | – | – | – |
| 1 | CC(C)=CCC/C(C)=C/CSc1nc[nH]n1 | – | Non-toxic | inactive | – |
| 5 | CC(C)=CCC/C(C)=C/CC/C(C)=C/C=N/O | inactive | Toxic | – | – |
| ≥ 100 | CO/N=C/C=C(\C)CC/C=C(\C)CCC=C(C)C | inactive | – | – | – |
| 10 | C(=C\c1nn[nH]n1)/c1ccccc1 | inactive | – | – | – |
| > 50 | CC(C)=CCC/C(C)=C/CSc1ncc[nH]1 | – | – | – | – |
| > 50 | CC(C)=CCC/C(C)=C/Cc1nnn[nH]1 | inactive | – | – | – |
| 1 | CC(C)=CCC/C(C)=C/CC/C(C)=C/CO [FARNESOL] | inactive | Non-toxic | – | – |
| 10 | CC(C)=C/C=C/C(C)=C/C=C/C(C)=C/C=N/O | inactive | – | – | – |
| 3 | CC(C)=CCC/C(C)=C/CSc1c[nH]nn1 | – | – | – | – |
| > 50 | CC(C)=CCC/C(C)=C/CSc1nn[nH]n1 | – | – | – | – |

| SMILES | IC50 [3] [µM] | Activity [1] | Activity [2] | Activity [4] | Activity [5] |
| --- | --- | --- | --- | --- | --- |
| CC(C)=CCC/C(C)=C/CCc1nnn[nH]1 | 7 | inactive | Non-toxic | inactive | Active |
